PAFAH1B3 inh – PAFAH1B3 enzyme inhibitors, primary screen, biochemical, fluorescence polarization, human | 0.28% of 340,000 active | AID 492972, 2010 | inhibition, % at 3.39 µM | recombinant PAFAH1B3, FP-rhodamine probe;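 active = inhibition above the screen-wide average of all tested compounds plus 3 SD, cut at about 25% in these data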;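 note: 0% = enzyme with DMSO only and 100% = wells lacking PAFAH1B3 protein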
Target sequence (Q15102 whole entry, looked up): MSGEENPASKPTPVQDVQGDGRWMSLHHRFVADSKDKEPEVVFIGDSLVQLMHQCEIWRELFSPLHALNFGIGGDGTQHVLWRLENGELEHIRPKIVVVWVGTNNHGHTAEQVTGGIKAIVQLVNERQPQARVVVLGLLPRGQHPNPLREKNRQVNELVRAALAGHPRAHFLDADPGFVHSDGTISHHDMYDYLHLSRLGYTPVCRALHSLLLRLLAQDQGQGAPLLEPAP
pPAFAH FP inh – pPAFAH enzyme inhibitors, primary screen, biochemical, fluorescence polarization, human. Platelet-activating factor acetylhydrolase (Homo sapiens), Q13093. recombinant pPAFAH, FP-rhodamine probe fluorescence polarization. inhibition, % at 3.39 µM. 1.5% of 330,000 active;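 active = inhibition above the mean inhibition across the screen plus 3 SD, cut at about 25% in these data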;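 note: inhibitors block binding of the rhodamine activity-based probe so polarization drops; 0% = enzyme with DMSO and 100% = wells lacking pPAFAH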
IMP-1 inhibitor – IMP-1 metallo-beta-lactamase inhibitors, primary screen, biochemical, epi-absorbance readout, Pseudomonas aeruginosa enzyme; metallo-beta-lactamase IMP-1 (Pseudomonas aeruginosa); purified IMP-1, nitrocefin hydrolysis, epi-absorbance fluorescence; inhibition, % at 5.6 µM; 0.45% of 290,000 active;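 active = inhibition above the mean plus 3 SD of all compounds in the same screening run, cut at about 4.5% in these data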;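 note: 0% = IMP-1 with DMSO and 100% = DMSO wells lacking enzyme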
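System: purified recombinant IMP-1 beta-lactamase. Medium: Zinc- and detergent-supplemented HEPES buffer, pH 7.1. Compound: one 5.6 µM dose […]. Schedule: 15 min preincubation plus 25 min reaction at 25 °C. Technique: Epi-absorbance fluorescence, 480 nm excitation, 530 nm emission.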
PAFAH2 inh – PAFAH2 enzyme inhibitors, primary screen, biochemical, fluorescence polarization, human. Platelet-activating factor acetylhydrolase 2, cytoplasmic (Homo sapiens), Q99487. recombinant PAFAH2, FP-rhodamine activity probe. inhibition, % at 3.39 µM. 0.99% of 340,000 active;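 active = inhibition above the mean over all tested compounds plus 3 SD, cut at about 30% in these data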;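 note: inhibitors block probe labeling of enzyme so polarization drops; 0% = enzyme with DMSO and 100% = wells lacking PAFAH2 protein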
PAFAH1B2 inh – PAFAH1B2 enzyme inhibitors, primary screen, biochemical, fluorescence polarization, human | Platelet-activating factor acetylhydrolase IB subunit alpha2 (Homo sapiens), P68402 | recombinant PAFAH1B2, FP-rhodamine activity probe | inhibition, % at 3.39 µM | 1.2% of 340,000 active | AID 492953, 2010;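 active = inhibition above the mean of all tested compounds plus 3 SD, cut at about 24% in these data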;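 note: 0% = enzyme with DMSO and 100% = wells lacking PAFAH1B2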
Target sequence (P68402 whole entry, looked up): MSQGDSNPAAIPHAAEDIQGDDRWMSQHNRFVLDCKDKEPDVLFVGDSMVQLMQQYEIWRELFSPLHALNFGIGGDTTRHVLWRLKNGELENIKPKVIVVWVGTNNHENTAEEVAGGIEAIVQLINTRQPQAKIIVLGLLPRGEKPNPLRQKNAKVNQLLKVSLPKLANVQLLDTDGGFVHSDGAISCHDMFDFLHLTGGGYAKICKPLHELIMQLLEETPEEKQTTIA
VIM-2 inh – VIM-2 metallo-beta-lactamase inhibitors, primary screen, biochemical, epi-absorbance readout, Pseudomonas aeruginosa enzyme | AID 1527, 2009 | inhibition, % at 5.6 µM | purified VIM-2, nitrocefin hydrolysis, epi-absorbance fluorescence | 0.89% of 290,000 active;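 active = inhibition above the mean of all tested compounds plus 3 SD, cutoff set per screening run, cut at about 7.5% in these data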;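 note: red hydrolysis product quenches plate fluorescence so inhibitors raise well fluorescence; 0% = enzyme with DMSO and 100% = DMSO without enzyme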
The depositor's hits bear a star. The list is not random: actives were taken first. Their share in the collection is about 3.6%.

Screening CCCCNC(=O)C(c1ccc(OCC(=O)OC)c(C(=O)OC)c1)N(CCOC)C(=O)CCCCCN1C(=O)NC(c2ccc(-c3ccccc3)cc2)C(C(=O)OCc2ccccc2)=C1C (configuration not stated) returned pPAFAH FP inh 49*.
For Cc1ccc(S(=O)(=O)N2CCC(=O)N(CCOC(=O)Nc3ccc(C)c(C)c3)CC2)cc1 the results were PAFAH1B3 inh 0, pPAFAH FP inh 11, IMP-1 inhibitor 0, PAFAH2 inh 0, PAFAH1B2 inh 16 and VIM-2 inh -2.
`CCOC(=O)c1c(N)sc2c1CCC1C(=O)N(C3CCCCC3)C(=O)C21` (configuration not stated) gave PAFAH1B3 inh 2, pPAFAH FP inh 34*, IMP-1 inhibitor -7, PAFAH2 inh 11, PAFAH1B2 inh 4 and VIM-2 inh -5.
Screening O=S(=O)(c1ccc(F)cc1)N1CCN(CC2CC3C=CC2C3)CC1 (configuration not stated) returned PAFAH1B3 inh 1, pPAFAH FP inh -2, IMP-1 inhibitor -2, PAFAH2 inh 3, PAFAH1B2 inh 7 and VIM-2 inh 0.
`O=C(Cn1cc(SCc2ccc(Cl)cc2)c2ccccc21)N1CCOCC1` gave PAFAH1B3 inh 0, pPAFAH FP inh 7, IMP-1 inhibitor -1, PAFAH2 inh -1, PAFAH1B2 inh 25* and VIM-2 inh 0.
Screening Cc1c(O)ccc(/C(Cc2ccc3ccccc3n2)=N\O)c1O returned PAFAH1B3 inh 53*, pPAFAH FP inh 19, IMP-1 inhibitor -3, PAFAH2 inh 28, PAFAH1B2 inh 29* and VIM-2 inh -4.
`CN(C)CCCNc1c2ccccc2nc2ccccc12` gave PAFAH1B3 inh 6, pPAFAH FP inh -8, IMP-1 inhibitor -1, PAFAH2 inh -2, PAFAH1B2 inh 4 and VIM-2 inh 12*.
For Cn1c(SCC(=O)O)nc2ccccc2c1=O the results were PAFAH1B3 inh 9, pPAFAH FP inh 3, IMP-1 inhibitor 0, PAFAH2 inh 9, PAFAH1B2 inh -1 and VIM-2 inh 11*.
For Cc1c(N/N=C(\C#N)C(=O)c2ccc(Cl)cc2)c(=O)n(-c2ccccc2)n1C the results were PAFAH1B3 inh 7, pPAFAH FP inh 4, IMP-1 inhibitor -2, PAFAH2 inh -1, PAFAH1B2 inh 4 and VIM-2 inh -5.
Screening COc1cc2nc(-c3ccccc3C)oc(=O)c2cc1OC returned PAFAH1B3 inh 10, pPAFAH FP inh 1, IMP-1 inhibitor -3, PAFAH2 inh 6, PAFAH1B2 inh 1 and VIM-2 inh -1.
For O=c1ccc(NS(=O)(=O)c2ccc(Cl)cc2)cn1Cc1ccc(Cl)c(Cl)c1 the results were PAFAH1B3 inh 4, pPAFAH FP inh 13, IMP-1 inhibitor -1, PAFAH2 inh 13, PAFAH1B2 inh 28* and VIM-2 inh 2.
`Cc1cc(C)nc(N2CCN(c3ccc(F)cc3)CC2)n1` gave PAFAH1B3 inh 6, IMP-1 inhibitor -3, PAFAH2 inh 3, PAFAH1B2 inh 5 and VIM-2 inh -2.
C=CCN1C(=O)C(Cc2ccc(OC)cc2)S/C1=N/N=C/c1ccco1 (configuration not stated) was read as PAFAH1B3 inh 0, pPAFAH FP inh 28*, IMP-1 inhibitor -4, PAFAH2 inh -4, PAFAH1B2 inh 0 and VIM-2 inh -3.
For COc1ccc(Br)c2oc(SC)cc(=O)c12 the results were PAFAH1B3 inh -9, pPAFAH FP inh 2, IMP-1 inhibitor -6, PAFAH2 inh 6, PAFAH1B2 inh 2 and VIM-2 inh 9.2*.
For COc1ccc(CCNc2nc(C)nc3c2nnn3Cc2ccccc2)cc1OC the results were PAFAH1B3 inh 0, pPAFAH FP inh -2, IMP-1 inhibitor -2, PAFAH2 inh 0, PAFAH1B2 inh -2 and VIM-2 inh -1.

High-throughput results (PubChem)
